Reference: ChEMBL document CHEMBL3745596, “Chlorophenoxy aminoalkyl derivatives as histamine H(3)R ligands and antiseizure agents” (Bioorg Med Chem, 2016)
Calls of active or inactive are those of the source.

How the values were obtained:
[1] = tested on: Mus musculus; experiment: Neurotoxicity in CF1 albino mouse assessed as death at 300 mg/kg, ip after 0.5 hrs by rotarod test; assay type: toxicity, organism-based; settings: in vivo
In short: (§1)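 Male albino CF-1 mice dosed ip with compound suspended in 0.5% methylcellulose, then placed on a 1-inch knurled plastic rod turning at 6 rpm. A fall three times within 1 min counted as neurotoxicity. Observations were made at 0.5 h and 4 h after dosing. Result given as animals showing toxicity per animals tested, with the kind of toxicity recorded.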

[2] = tested on: Mus musculus; experiment: Anticonvulsant activity in CF1 albino mouse assessed as protection against subcutaneous pentetrazole-induced seizure at 30 mg/kg, ip after 4 hrs; assay type: functional, organism-based
In short: (§2)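 Male CF-1 mice, ip in 0.5% methylcellulose; pentetrazole at CD97 (85 mg/kg) injected subcutaneously in a loose fold of neck skin. Observed 30 min; absence of even a threshold seizure (single clonic spasm lasting at least 5 s) counted as protection. Scored protected/tested, or ED50.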

[3] = tested on: Mus musculus; experiment: Anticonvulsant activity in CF1 albino mouse assessed as protection against maximal electroshock-induced seizure at 100 mg/kg, ip after 4 hrs; assay type: functional, organism-based
In short: (§3)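 Male CF-1 mice dosed ip as suspension in 0.5% methylcellulose. Corneal electrodes deliver 60 Hz alternating current, 50 mA for […], after a drop of 0.5% tetracaine HCl in 0.9% NaCl per eye. Protection means abolition of hindlimb tonic extension; scored as protected/tested, or ED50 with 95% confidence interval.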

[4] = tested on: Mus musculus; experiment: Neurotoxicity in CF1 albino mouse at 300 mg/kg, ip after 4 hrs by rotarod test; assay type: toxicity, organism-based; settings: in vivo
In short: (§4)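 Rotarod neurotoxicity in male albino CF-1 mice dosed ip with compound suspended in 0.5% methylcellulose. Animal placed on a 1 inch diameter knurled plastic rod rotating at 6 rpm. Neurotoxicity scored when the animal falls off three times within 1 min. Readout is number of animals toxic/number tested at the stated time after dosing. TD50 with 95% confidence interval from the quantitative study.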

[5] = tested on: Mus musculus; experiment: Anticonvulsant activity in CF1 albino mouse assessed as protection against maximal electroshock-induced seizure at 30 mg/kg, ip after 0.5 hrs; assay type: functional, organism-based; in short: as §3
[6] = tested on: Mus musculus; experiment: Anticonvulsant activity in CF1 albino mouse assessed as protection against maximal electroshock-induced seizure at 30 mg/kg, ip after 4 hrs; assay type: functional, organism-based; in short: as §3
[7] = tested on: Mus musculus; experiment: Anticonvulsant activity in CF1 albino mouse assessed as protection against maximal electroshock-induced seizure at 10 mg/kg, ip after 0.5 hrs; assay type: functional, organism-based; in short: as §3
[8] = tested on: Mus musculus; experiment: Anticonvulsant activity in CF1 albino mouse assessed as protection against subcutaneous pentetrazole-induced seizure at 100 mg/kg, ip after 4 hrs; assay type: functional, organism-based; in short: as §2
[9] = tested on: Mus musculus; experiment: Neurotoxicity in CF1 albino mouse at 100 mg/kg, ip after 4 hrs by rotarod test; assay type: toxicity, organism-based; settings: in vivo; in short: as §4
[10] = tested on: Mus musculus; experiment: Anticonvulsant activity in CF1 albino mouse assessed as protection against subcutaneous pentetrazole-induced seizure at 30 mg/kg, ip after 0.5 hrs; assay type: functional, organism-based; in short: as §2
[11] = tested on: Mus musculus; experiment: Neurotoxicity in CF1 albino mouse assessed as unable to grasp rotarod, death and loss of righting reflux at 100 mg/kg, ip after 0.5 hrs by rotarod test; assay type: toxicity, organism-based; settings: in vivo; in short: as §1
[12] = tested on: Mus musculus; experiment: Neurotoxicity in CF1 albino mouse at 3 mg/kg, ip after 0.5 hrs by rotarod test; assay type: toxicity, organism-based; settings: in vivo; in short: as §4
[13] = tested on: Mus musculus; experiment: Neurotoxicity in CF1 albino mouse at 30 mg/kg, ip after 0.5 hrs by rotarod test; assay type: toxicity, organism-based; settings: in vivo; in short: as §4
[14] = tested on: Mus musculus; experiment: Neurotoxicity in CF1 albino mouse at 10 mg/kg, ip after 0.5 hrs by rotarod test; assay type: toxicity, organism-based; settings: in vivo
In short: (§5)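 Rotarod neurotoxicity in male CF-1 mice dosed ip as 0.5% methylcellulose suspension: mouse placed on 1 inch knurled rod rotating at 6 rpm; toxicity when the animal falls off three times within 1 min, with other signs noted. Scored as toxic/tested at 0.5 h and 4 h.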

[15] = tested on: Mus musculus; experiment: Neurotoxicity in CF1 albino mouse at 30 mg/kg, ip after 4 hrs by rotarod test; assay type: toxicity, organism-based; settings: in vivo; in short: as §4
[16] = target: Histamine H3 receptor (Homo sapiens, UniProt Q9Y5N1); experiment: Displacement of [3H]-Nalpha-methylhistamine from human recombinant histamine H3 receptor expressed in HEK293 cells after 90 mins; assay type: cell-based
Histamine H3 receptor, sequence (Q9Y5N1 whole entry): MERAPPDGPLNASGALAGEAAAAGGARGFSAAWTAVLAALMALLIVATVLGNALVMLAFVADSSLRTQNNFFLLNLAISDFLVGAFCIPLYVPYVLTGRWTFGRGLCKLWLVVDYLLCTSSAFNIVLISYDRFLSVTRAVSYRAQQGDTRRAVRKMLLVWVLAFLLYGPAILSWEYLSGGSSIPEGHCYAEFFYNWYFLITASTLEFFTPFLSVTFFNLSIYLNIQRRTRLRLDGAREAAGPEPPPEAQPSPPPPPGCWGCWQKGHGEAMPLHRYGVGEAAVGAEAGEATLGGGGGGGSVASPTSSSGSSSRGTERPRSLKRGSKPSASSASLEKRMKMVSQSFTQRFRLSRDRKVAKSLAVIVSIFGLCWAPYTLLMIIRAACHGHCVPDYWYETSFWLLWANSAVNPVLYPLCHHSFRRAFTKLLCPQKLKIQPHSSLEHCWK

[17] = tested on: Mus musculus; experiment: Anticonvulsant activity in CF1 albino mouse assessed as protection against maximal electroshock-induced seizure at 3 mg/kg, ip after 0.5 hrs; assay type: functional, organism-based; in short: as §3
[18] = tested on: Mus musculus; experiment: Anticonvulsant activity in CF1 albino mouse assessed as protection against subcutaneous pentetrazole-induced seizure at 100 mg/kg, ip after 0.5 hrs; assay type: functional, organism-based; in short: as §2
[19] = tested on: Mus musculus; experiment: Neurotoxicity in CF1 albino mouse at 50 mg/kg, ip after 4 hrs by rotarod test; assay type: toxicity, organism-based; settings: in vivo; in short: as §4
[20] = tested on: Rattus norvegicus; experiment: Anticonvulsant activity in Sprague-Dawley rat assessed as protection against maximal electroshock-induced seizure at 30 mg/kg, po; assay type: functional
[21] = tested on: Mus musculus; experiment: Neurotoxicity in CF1 albino mouse assessed as unable to grasp rotarod at 100 mg/kg, ip after 0.5 hrs by rotarod test; assay type: toxicity, organism-based; settings: in vivo; in short: as §5
[22] = tested on: Mus musculus; experiment: Neurotoxicity in CF1 albino mouse at 50 mg/kg, ip after 1 hr by rotarod test; assay type: toxicity, organism-based; settings: in vivo; in short: as §4
[23] = tested on: Mus musculus; experiment: Neurotoxicity in CF1 albino mouse at 50 mg/kg, ip after 2 hrs by rotarod test; assay type: toxicity, organism-based; settings: in vivo; in short: as §4
[24] = tested on: Mus musculus; experiment: Anticonvulsant activity in CF1 albino mouse assessed as protection against maximal electroshock-induced seizure at 100 mg/kg, ip after 0.5 hrs; assay type: functional, organism-based; in short: as §3
[25] = tested on: Mus musculus; experiment: Anticonvulsant activity in CF1 albino mouse assessed as protection against 6 Hz-psychomotor-induced seizure at 50 mg/kg, ip after 0.5 hrs; assay type: functional, organism-based
In short: (§6)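 Male CF-1 mice, ip suspension in 0.5% methylcellulose. Corneal stimulation 0.2 ms monopolar rectangular pulses at 6 Hz, 32 mA for 3 s via constant-current device; mice without minimal clonic phase seizure counted protected. Groups of four; read at 0.25, 0.5, 1, 2, 4 h; result as protected/tested.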

[26] = tested on: Mus musculus; experiment: Neurotoxicity in CF1 albino mouse at 50 mg/kg, ip after 0.5 hrs by rotarod test; assay type: toxicity, organism-based; settings: in vivo; in short: as §4
[27] = tested on: Mus musculus; experiment: Anticonvulsant activity in CF1 albino mouse assessed as protection against 6 Hz-psychomotor-induced seizure at 50 mg/kg, ip after 0.25 hrs; assay type: functional, organism-based; in short: as §6
[28] = tested on: Mus musculus; experiment: Anticonvulsant activity in CF1 albino mouse assessed as protection against 6 Hz-psychomotor-induced seizure at 50 mg/kg, ip after 1 hr; assay type: functional, organism-based; in short: as §6
[29] = tested on: Mus musculus; experiment: Anticonvulsant activity in CF1 albino mouse assessed as protection against 6 Hz-psychomotor-induced seizure at 50 mg/kg, ip after 4 hrs; assay type: functional, organism-based; in short: as §6
[30] = Neuroprotective activity in hippocampal slice (unknown origin) assessed as protection against kainic acid-induced cell death using propidium iodide staining; assay type: functional; settings: Hippocampus
In short: (§7)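 Organotypic hippocampal slice cultures exposed to NMDA or kainic acid alone or with compound; propidium iodide in all wells; PI fluorescence intensity of slices, proportional to cell death, compared with excitotoxin-only slices; qualitative.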

[31] = tested on: Mus musculus; experiment: Neurotoxicity in CF1 albino mouse assessed as death at 100 mg/kg, ip after 0.5 hrs by rotarod test; assay type: toxicity, organism-based; settings: in vivo; in short: as §1
[32] = tested on: Mus musculus; experiment: Neurotoxicity in CF1 albino mouse at 30 mg/kg, ip after 0.25 to 4 hrs by rotarod test; assay type: toxicity, organism-based; settings: in vivo; in short: as §4
[33] = Neuroprotective activity in hippocampal slice (unknown origin) assessed as protection against NMDA-induced cell death using propidium iodide staining; assay type: functional; settings: Hippocampus; in short: as §7
[34] = tested on: Mus musculus; experiment: Anticonvulsant activity in CF1 albino mouse assessed as protection against 6 Hz-psychomotor-induced seizure at 30 mg/kg, ip after 0.25 to 4 hrs; assay type: functional, organism-based; in short: as §6
[35] = tested on: Mus musculus; experiment: Anticonvulsant activity in CF1 albino mouse assessed as protection against 6 Hz-psychomotor-induced seizure at 60 mg/kg, ip after 4 hrs; assay type: functional, organism-based; in short: as §6
[36] = tested on: Mus musculus; experiment: Neurotoxicity in CF1 albino mouse at 60 mg/kg, ip after 1 to 4 hrs by rotarod test; assay type: toxicity, organism-based; settings: in vivo; in short: as §4
[37] = tested on: Rattus norvegicus; experiment: Anticonvulsant activity in Sprague-Dawley rat assessed as protection against pilocarpine-induced convulsive status epilepticus at 65 mg/kg, ip; assay type: functional, organism-based
In short: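 Male Sprague Dawley rats (150–180 g) dosed ip, pilocarpine 50 mg/kg ip given; compound dosed immediately at first behavioral Stage 3 seizure or 30 min later. Number protected from Racine Stage 3 or greater seizures recorded.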

| Structure (SMILES) | Activity [1] | Activity [2] | Activity [3] | Activity [4] | Activity [5] | Activity [6] | Activity [7] | Activity [8] | Activity [9] | Activity [10] | Activity [12] | Activity [13] | Activity [14] | Activity [15] | Ki [16] [nM] | Activity [17] | Activity [18] | other results |
| --- | --- | --- | --- | --- | --- | --- | --- | --- | --- | --- | --- | --- | --- | --- | --- | --- | --- | --- |
| Clc1ccc(OCCCCCN2CCCCCC2)cc1.O=C(O)C(=O)O | Toxic | inactive | Active | Non-toxic | Active | inactive | inactive | inactive | Non-toxic | inactive | Non-toxic | Non-toxic | Non-toxic | Non-toxic | 371 | inactive | inactive | Activity [11]: Toxic |
| CC1CCCN(CCCCCCOc2cccc(Cl)c2)C1.O=C(O)C(=O)O (configuration not stated) | Toxic | inactive | Active | Non-toxic | Active | inactive | inactive | inactive | Non-toxic | inactive | Non-toxic | Non-toxic | Non-toxic | Non-toxic | 174 | inactive | inactive | Activity [19]: Non-toxic; Activity [20]: inactive; Activity [21]: Toxic; Activity [22]: Non-toxic; Activity [23]: Non-toxic; Activity [24]: Active; Activity [25]: inactive; Activity [26]: Non-toxic; Activity [27]: inactive; Activity [28]: inactive; Activity [29]: inactive |
| Clc1ccc(OCCCCCCN2CCCCC2)cc1.O=C(O)C(=O)O | Toxic | inactive | – | Non-toxic | Active | inactive | inactive | – | Non-toxic | inactive | Non-toxic | – | Non-toxic | Non-toxic | 265 | inactive | – | Activity [30]: inactive; Activity [31]: Toxic; Activity [32]: Non-toxic; Activity [33]: inactive; Activity [34]: inactive; Activity [35]: inactive; Activity [36]: Non-toxic; Activity [37]: Active |
